# Myeloid diff MLP: myeloid differentiation induction; ER-HoxA9 myeloid progenitors, lysozyme-GFP differentiation, flow cytometry; calls only at 10 µM; 1% of 360,000 active; AID 624256;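 active = normalized GFP-positive differentiation at or above the plate's own cutoff, the solvent-only control mean plus 3 SD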;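 note: cells exposed to compound for four days before flow analysis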
# Rpn11 inh: Rpn11 (human) deubiquitinase inhibition. human 26S proteasome, Ub4-pepOG fluorescence polarization; 20S core pre-blocked with epoxomicin. inhibition, % at 20 µM. 0.59% of 360,000 active;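 active = inhibition at 20 µM, scaled to each plate's controls, above about 33%, limit read from the data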
# HNF4A DNA FP: change in binding of human HNF4 alpha to DNA. activity change, % at 10 µM. AID 1224865. 0.3% of 360,000 active. HNF4a-FITC DNA binding, fluorescence polarization, 1 h. P41235; in the data active = activity change above about 30%, passing the limit was not always enough
# TPT1 inh: C. albicans TPT1 enzyme inhibition | recombinant caTPT1, FP RNA substrate dephosphorylation | inhibition, % at 5 µM | 0.81% of 300,000 active;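 active = inhibition above the mean of all tested compounds plus 3 SD, set per screening campaign, cut at about 24% in these data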;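 note: plate controls were DMSO alone for no effect and ferristatin control at 100 nM for full effect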
# CSN deneddyl inh: blocks human CSN-mediated cullin deneddylation | Q92905 | Purified CSN, SCF-Nedd8-OG deneddylation, fluorescence polarization | inhibition, % at 12.5 µM | 0.38% of 360,000 active | AID 651999;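 active = pattern-corrected inhibition above about 35%, with an unprinted fluorescence ratio check between 0.5 and 1.5, limit read from the data, passing the limit was not always enough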;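 note: 0% = enzyme with substrate and 100% = substrate without enzyme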
# Target sequence (Q92905 whole entry, looked up, one chain of several): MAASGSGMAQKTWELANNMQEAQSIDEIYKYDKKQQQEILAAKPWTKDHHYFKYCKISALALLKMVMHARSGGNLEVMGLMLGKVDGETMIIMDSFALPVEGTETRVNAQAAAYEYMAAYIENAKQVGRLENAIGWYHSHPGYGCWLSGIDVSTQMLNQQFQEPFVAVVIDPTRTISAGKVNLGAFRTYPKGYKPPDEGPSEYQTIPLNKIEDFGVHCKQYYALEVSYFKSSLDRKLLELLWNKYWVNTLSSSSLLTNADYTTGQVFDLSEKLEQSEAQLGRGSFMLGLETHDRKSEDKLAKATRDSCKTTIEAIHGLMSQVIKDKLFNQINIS
#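 Test system: Human Csn5 produced in HEK293T cells | Compound: 12.5 µM single point | Times: 90 min, room temperature | Signal: Fluorescence polarization readout | Read-out basis: % inhibition of substrate cleavage by Csn5 | Controls: no-enzyme wells high, enzyme-with-substrate wells low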
# * hit, by the source's call; i = inactive; ? = inconclusive; . = no result shown; + = active, no number; ! = not active in a repeat. Shown are actives, neighbours in structure and some others; about 2.3% of the full set was active somewhere.
SMILES,Myeloid diff MLP,Rpn11 inh,HNF4A DNA FP,TPT1 inh,CSN deneddyl inh
CCOC(=O)[C@]12CCCC=C1N(CCc1ccc(OC)c(OC)c1)C(=O)[C@H](CC(=O)NCc1ccc(C)o1)C2,i,.,-4,.,-7
CCN(CC)c1nc(C(N)=O)cc(-c2ccccc2)n1,i,-12,0,-1,0
Cc1cc(C)c(C(N)=O)c(Nc2ccc(F)cc2)n1,i,-1,2,-1,1
CSc1ccc(CN2CCC2(C)C(=O)Nc2cccc(NS(C)(=O)=O)c2)cc1 (stereo unspecified),i,0,2,.,-4
Brc1ccc2c(c1)C(c1ccc(N3CCOCC3)cc1)=NNC(c1cccs1)=N2,i,.,37*,1,14
O=C1NN(c2ccccc2)C(=O)/C1=C\c1cccn1-c1ccc(Cl)c([N+](=O)[O-])c1,+,-4,-2,-2,3
COc1cccc(CNC(=O)CN2C(=O)CSc3ccc(S(=O)(=O)N4CCCCC4)cc32)c1,i,-5,-1,2,2
Cc1cc(C)c(C)c(S(=O)(=O)Nc2ccccc2N2CCOCC2)c1C,i,2,0,.,0
COc1cc(-c2cc(N)n(S(=O)(=O)c3ccccc3)n2)cc(OC)c1OC,i,-10,3,-1,5
Cc1c(C(=O)N(C)Cc2nc3ccccc3c(=O)[nH]2)oc2ccccc12,+,-3,3,.,11
O=C(CCc1ccccc1)N1CCN(S(=O)(=O)c2cccs2)CC1,i,-1,2,0,0
CCCS(=O)(=O)NC(=O)C1(C)CCN(C(=O)c2ccc(C#N)cc2)C1 (stereo unspecified),i,-3,1,.,0
Cc1ccc2oc(-c3ccc(NC(=O)c4ccncc4)cc3O)nc2c1,+,20,14,-1,-5
O=C(CN1CCOCC1)NCC12CC3CC(CC(C3)C1)C2,+,-1,5,-3,3
CCCC/C=C/C(NC(=O)c1ccc(-c2ccccc2)cc1)c1ccccc1 (stereo unspecified),i,2,-1,-1,0
COCCNC(=O)Cc1c(C)c2c(cc(C)c3c(C(C)(C)C)coc32)oc1=O,i,3,3,1,3
CC(C)Cn1c(=O)c(C(=O)Nc2ccncc2)c(O)c2ccccc21,+,-87,-52,-1,-21
O=C(N/N=C\c1cccnc1)c1cc(-c2ccc(Cl)s2)[nH]n1,i,27,8,2,39*
O=C(CNC(=O)c1ccccc1Cl)N/N=C/C=C/c1ccccc1,i,-4,6,1,0
COc1ccccc1CNC(=O)COC(=O)c1nccnc1N,i,2,-1,5,-5
CCOCCCn1c(SCC(=O)Nc2ccc3[nH]c(=O)[nH]c3c2)nc2ccccc2c1=O,i,-2,-2,1,6
CC(=O)C(Cc1ccc(Cl)nc1)(Cc1ccc(Cl)nc1)C(C)=O,+,-10,-3,2,2
Cc1cc(C(=O)OCC(N)=O)c(C)n1-c1ccccc1,i,-4,-1,1,-1
Cc1cc(C)n(-c2nc3ccccc3nc2Nc2ccc3c(c2)OCO3)n1,i,-39,2,5,-2
O=C(Oc1c(CN2CCOCC2)cc(Cl)c2cccnc12)c1ccc(F)cc1,+,5,5,0,-3
SMILES,Myeloid diff MLP,Rpn11 inh,HNF4A DNA FP,TPT1 inh,CSN deneddyl inh
CC(=O)Nc1cc(-c2ccccc2N(C)C)cn2c(-c3cccc(C(F)(F)F)c3)cnc12,+,-182,-133,.,-77
CN1/C(=C\C(=O)c2ccco2)C(C)(C)c2ccccc21,?,.,42*,1,34
C=CCN1CC(=O)N2Cc3[nH]c4ccccc4c3C[C@H]2C1=O,+,5,0,-4,0
S=C(Nc1cccnc1)N1CCN(c2ccccc2Cl)CC1,i,-4,0,1,-3
Nc1c(C(=O)C2CC2)sc2nc(-c3cccs3)cc(C(F)(F)F)c12,+,.,-53,3,92
Cc1ccc2[nH]c(C(=O)NN=C3CCCCC3)c(-c3ccccc3)c2c1,+,-3,-3,3,-9
COC(=O)c1cc(-n2cccc2)ccc1N1CCOCC1,i,0,0,-1,2
O=C(COC(=O)[C@@H]1CCCN1C(=O)c1cccs1)Nc1cccc([N+](=O)[O-])c1,i,4,3,.,2
Cc1ccc(N(C)S(=O)(=O)c2ccc3c(c2)CC(C)N3C(=O)C2CC2)cc1 (stereo unspecified),+,-3,0,-2,-2
Cc1ccc(C(=O)NCC(c2ccc(F)cc2)N2CCOCC2)cc1 (stereo unspecified),i,-5,77*,0,0
NC(=S)c1cc2ccc(O)cc2oc1=O,i,13,34,.,46*
COc1ccc(NS(=O)(=O)c2cc(N/C(=N\S(=O)(=O)c3ccccc3)c3ccc(F)cc3)ccc2Cl)cc1,+,5,0,1,2
COC(=O)c1ccc2c(=O)n(-c3ccc(OC)cc3)c(=S)[nH]c2c1,+,-4,1,1,-1
N#C/C(=C\c1ccncc1)c1nc2ccccc2[nH]1,i,18,2,.,-1
CCCNC(=O)c1ccccc1NC(=O)c1ccccc1N(C)S(C)(=O)=O,i,-2,5,-1,6
N#CC1=C(N)SC(N)=C(C#N)C1CCc1ccccc1,+,.,125,119*,26
COc1ccc(/C=C/C(=O)OCC(=O)Nc2ccc(N3CCOCC3)cc2)cc1,i,3,1,4,-1
O=C(C1=C(O)C(=O)N(CCN2CCOCC2)C1c1cccc(O)c1)c1cc2ccccc2o1 (stereo unspecified),i,8,4,.,-1
C=C[C@@H]1c2cc(C)ccc2N(S(=O)(=O)c2ccc(C)cc2)[C@H](c2ccccc2C(F)(F)F)C1(C#N)C#N,i,0,2,.,2
Fc1ccc(N2N=C(c3cccs3)CC2c2ccccc2)cc1 (stereo unspecified),i,63*,9,3,6
O=C(COC(=O)/C=C/c1ccc([N+](=O)[O-])cc1)Nc1ccc(F)cc1,i,3,-1,.,42*
CCOC(=O)COn1c(=O)c(C)[n+]([O-])c2ccccc21,i,14,7,10,2
CCOC(=O)c1c(/N=C/C2=C(O)CCCC2=O)sc(C)c1C,i,4,1,-1,-3
CCOc1ccccc1N1CCN(C(=O)c2ccncc2)CC1,.,-2,-1,0,4
O=C(Nc1ccc(C(F)(F)F)cc1)c1ccc(NC(=O)C2CCCO2)cc1 (stereo unspecified),i,94*,23,2,13
CCOC(=O)COn1c(=O)c[n+]([O-])c2ccccc21,+,3,2,11,1
